Columns and labels:
Rattus norvegicus [1] = assay: Antialzheimer activity in Sprague-Dawley rat assessed as amyloid beta 37 level in CSF at 10 mg/kg, po at 4 hrs by ELISA relative to control; type: functional
Method in brief: (§1)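 Male Sprague-Dawley rats (180-220 g), fasted overnight, were given 10 mg/kg by gastric intubation as a 5 mg/mL suspension in 0.5% methocellulose. At 2, 4, 7 and 25 h, 50 μL CSF was taken from the cisterna magna under isoflurane, then brain was collected. Aβ37/38/40/42 were measured by MesoScale Discovery sandwich immunoassays. Results are mean % change versus T = 0 h, n = 5.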

Cytochrome P450 2C19 = Cytochrome P450 2C19 (Homo sapiens, UniProt P33261); assay: Inhibition of CYP2C19 in human liver microsomes using S-mephenytoin as substrate; type: ADME, Microsome
Canis familiaris [2] = assay: Antialzheimer activity in beagle dog assessed as amyloid beta 42 level in cerebrospinal fluid at 20 mg/kg, po at 24 hrs by ELISA relative to control
Rattus norvegicus [3] = assay: Antialzheimer activity in Sprague-Dawley rat assessed as amyloid beta 40 level in brain at 10 mg/kg, po at 7 hrs by ELISA relative to control; type: functional; method in brief: as §1
Mus musculus [4] = assay: Antialzheimer activity in CD1 mouse assessed as amyloid beta 42 level in brain at 10 mg/kg, po at 8 hrs by ELISA relative to control; type: functional
Method in brief: (§2)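 Male CD1 SPF mice, fasted overnight, got a single oral dose of 10 or 30 mg/kg. At each time point the right brain hemisphere was homogenized in 0.4% DEA/50 mM NaCl with protease inhibitors and spun at 221300g for 50 min. The supernatant was neutralized with Tris-HCl pH 6.8. Aβ38 or Aβ42 was read by sandwich ELISA with a fluorogenic peroxidase substrate (ex 320/em 420 nm). Results are mean % change versus T = 0 h, n = 4.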

Mus musculus [5] = assay: Antialzheimer activity in CD1 mouse assessed as amyloid beta 38 level in brain at 10 mg/kg, po at 24 hrs by ELISA relative to control; type: functional; method in brief: as §2
Canis familiaris [6] = assay: Antialzheimer activity in beagle dog assessed as amyloid beta 38 level in cerebrospinal fluid at 20 mg/kg, po at 24 hrs by ELISA relative to control

Chain of Cytochrome P450 2C19 (P33261 whole entry): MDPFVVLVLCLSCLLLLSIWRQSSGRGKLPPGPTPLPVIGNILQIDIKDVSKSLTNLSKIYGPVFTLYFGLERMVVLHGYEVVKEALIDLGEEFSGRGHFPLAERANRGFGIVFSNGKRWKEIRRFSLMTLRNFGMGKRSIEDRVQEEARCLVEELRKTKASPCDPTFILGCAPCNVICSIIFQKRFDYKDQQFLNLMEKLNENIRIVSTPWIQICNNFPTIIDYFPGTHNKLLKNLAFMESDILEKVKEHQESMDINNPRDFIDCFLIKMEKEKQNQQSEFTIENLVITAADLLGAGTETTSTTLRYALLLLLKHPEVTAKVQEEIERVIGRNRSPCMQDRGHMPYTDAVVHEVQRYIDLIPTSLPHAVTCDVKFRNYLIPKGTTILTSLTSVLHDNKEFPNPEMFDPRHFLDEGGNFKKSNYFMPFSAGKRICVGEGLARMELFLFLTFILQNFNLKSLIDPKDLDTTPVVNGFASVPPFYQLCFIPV

SMILES: COc1nc(Nc2cccc3c2nc(-c2ccc(F)cc2)n3C)ccc1-n1cnc(C)c1
- Activity (Rattus norvegicus [1]): 955%
- IC50 (Cytochrome P450 2C19): 3.5 µM
- Activity (Canis familiaris [2]): 89%
- Activity (Rattus norvegicus [3]): 66%
- Activity (Mus musculus [4]): 50%
- Activity (Mus musculus [5]): 83%
- Activity (Canis familiaris [6]): 114%

— ChEMBL document CHEMBL2176900, “Design and synthesis of a novel series of bicyclic heterocycles as potent γ-secretase modulators” (J Med Chem, 2012)
